Measurements from ChEMBL document CHEMBL4229333, “Effects of rigidity on the selectivity of protein kinase inhibitors” (Eur J Med Chem, 2018).

Legend:
[1] = target: Serine/threonine-protein kinase D1 (Homo sapiens) (UniProt Q15139); assay: Inhibition of PRKD1 (unknown origin) at 1 uM by mobility shift microfluidics platform based assay relative to control
[2] = target: Receptor-type tyrosine-protein kinase FLT3 (Homo sapiens) (UniProt P36888); assay: Inhibition of FLT3 (unknown origin) at 1 uM by mobility shift microfluidics platform based assay relative to control
[3] = Apparent permeability from apical to basolateral side in human Caco2 cells in absence of P-gp inhibitor by LC-MS/MS analysis; format: ADME, cell-based; details: Caco-2
Summary of the method: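 Caco-2 monolayer permeability, measured apical-to-basolateral and basolateral-to-apical. Compound concentrations were quantified by LC-MS/MS, and apparent permeability coefficients (Papp, cm/s) were calculated from them.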

[4] = target: MAP kinase-activated protein kinase 3 (Homo sapiens) (UniProt Q16644); assay: Inhibition of MAPKAPK3 (unknown origin) at 1 uM by mobility shift microfluidics platform based assay relative to control
[5] = target: Serine/threonine-protein kinase D2 (Homo sapiens) (UniProt Q9BZL6); assay: Inhibition of PRKD2 (unknown origin) at 1 uM by mobility shift microfluidics platform based assay relative to control
[6] = target: Homeodomain-interacting protein kinase 2 (Homo sapiens) (UniProt Q9H2X6); assay: Inhibition of HIPK2 (unknown origin) at 1 uM by mobility shift microfluidics platform based assay relative to control
Chain of Homeodomain-interacting protein kinase 2 (Homo sapiens) (Q9H2X6 whole entry, looked up): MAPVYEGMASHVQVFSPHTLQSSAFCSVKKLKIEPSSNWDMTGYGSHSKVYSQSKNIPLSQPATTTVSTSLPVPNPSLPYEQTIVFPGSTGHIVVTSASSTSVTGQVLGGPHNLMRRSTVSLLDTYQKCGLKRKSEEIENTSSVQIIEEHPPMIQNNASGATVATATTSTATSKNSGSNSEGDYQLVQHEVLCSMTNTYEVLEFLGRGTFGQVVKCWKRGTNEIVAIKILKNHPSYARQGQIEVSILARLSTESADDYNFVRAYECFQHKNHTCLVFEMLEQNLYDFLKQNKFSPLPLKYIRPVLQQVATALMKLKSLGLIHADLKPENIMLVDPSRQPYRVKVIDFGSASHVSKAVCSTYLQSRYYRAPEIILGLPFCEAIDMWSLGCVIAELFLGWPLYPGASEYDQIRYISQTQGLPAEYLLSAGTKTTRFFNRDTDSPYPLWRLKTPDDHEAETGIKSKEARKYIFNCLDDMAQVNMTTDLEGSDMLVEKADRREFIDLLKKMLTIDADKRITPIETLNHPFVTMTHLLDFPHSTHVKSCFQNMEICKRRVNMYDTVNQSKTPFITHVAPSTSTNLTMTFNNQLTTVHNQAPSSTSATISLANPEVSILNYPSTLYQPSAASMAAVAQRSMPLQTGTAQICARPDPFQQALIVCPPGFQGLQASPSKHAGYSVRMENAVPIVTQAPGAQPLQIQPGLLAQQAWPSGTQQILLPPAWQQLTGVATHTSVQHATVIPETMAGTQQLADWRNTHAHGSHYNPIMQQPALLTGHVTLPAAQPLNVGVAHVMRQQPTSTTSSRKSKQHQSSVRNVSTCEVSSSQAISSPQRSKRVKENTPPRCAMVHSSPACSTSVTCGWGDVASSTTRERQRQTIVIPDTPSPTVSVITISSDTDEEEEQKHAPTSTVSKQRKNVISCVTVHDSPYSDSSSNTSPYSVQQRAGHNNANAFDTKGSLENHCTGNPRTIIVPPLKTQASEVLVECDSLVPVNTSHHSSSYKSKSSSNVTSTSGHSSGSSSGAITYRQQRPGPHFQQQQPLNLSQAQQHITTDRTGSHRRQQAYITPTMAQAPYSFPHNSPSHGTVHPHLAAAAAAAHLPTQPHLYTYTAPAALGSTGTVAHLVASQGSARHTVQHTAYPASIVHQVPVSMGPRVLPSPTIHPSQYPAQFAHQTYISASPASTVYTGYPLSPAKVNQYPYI

[7] = target: AMPK alpha2/beta1/gamma1 (Homo sapiens) (UniProt P54646+P54619+Q9Y478); assay: Inhibition of AMP-A2B1G1 (unknown origin) at 1 uM by mobility shift microfluidics platform based assay relative to control; format: protein-complex assay
[8] = target: Homeodomain-interacting protein kinase 3 (Homo sapiens) (UniProt Q9H422); assay: Inhibition of HIPK3 (unknown origin) at 1 uM by mobility shift microfluidics platform based assay relative to control
Chain of Homeodomain-interacting protein kinase 3 (Homo sapiens) (Q9H422 whole entry, looked up): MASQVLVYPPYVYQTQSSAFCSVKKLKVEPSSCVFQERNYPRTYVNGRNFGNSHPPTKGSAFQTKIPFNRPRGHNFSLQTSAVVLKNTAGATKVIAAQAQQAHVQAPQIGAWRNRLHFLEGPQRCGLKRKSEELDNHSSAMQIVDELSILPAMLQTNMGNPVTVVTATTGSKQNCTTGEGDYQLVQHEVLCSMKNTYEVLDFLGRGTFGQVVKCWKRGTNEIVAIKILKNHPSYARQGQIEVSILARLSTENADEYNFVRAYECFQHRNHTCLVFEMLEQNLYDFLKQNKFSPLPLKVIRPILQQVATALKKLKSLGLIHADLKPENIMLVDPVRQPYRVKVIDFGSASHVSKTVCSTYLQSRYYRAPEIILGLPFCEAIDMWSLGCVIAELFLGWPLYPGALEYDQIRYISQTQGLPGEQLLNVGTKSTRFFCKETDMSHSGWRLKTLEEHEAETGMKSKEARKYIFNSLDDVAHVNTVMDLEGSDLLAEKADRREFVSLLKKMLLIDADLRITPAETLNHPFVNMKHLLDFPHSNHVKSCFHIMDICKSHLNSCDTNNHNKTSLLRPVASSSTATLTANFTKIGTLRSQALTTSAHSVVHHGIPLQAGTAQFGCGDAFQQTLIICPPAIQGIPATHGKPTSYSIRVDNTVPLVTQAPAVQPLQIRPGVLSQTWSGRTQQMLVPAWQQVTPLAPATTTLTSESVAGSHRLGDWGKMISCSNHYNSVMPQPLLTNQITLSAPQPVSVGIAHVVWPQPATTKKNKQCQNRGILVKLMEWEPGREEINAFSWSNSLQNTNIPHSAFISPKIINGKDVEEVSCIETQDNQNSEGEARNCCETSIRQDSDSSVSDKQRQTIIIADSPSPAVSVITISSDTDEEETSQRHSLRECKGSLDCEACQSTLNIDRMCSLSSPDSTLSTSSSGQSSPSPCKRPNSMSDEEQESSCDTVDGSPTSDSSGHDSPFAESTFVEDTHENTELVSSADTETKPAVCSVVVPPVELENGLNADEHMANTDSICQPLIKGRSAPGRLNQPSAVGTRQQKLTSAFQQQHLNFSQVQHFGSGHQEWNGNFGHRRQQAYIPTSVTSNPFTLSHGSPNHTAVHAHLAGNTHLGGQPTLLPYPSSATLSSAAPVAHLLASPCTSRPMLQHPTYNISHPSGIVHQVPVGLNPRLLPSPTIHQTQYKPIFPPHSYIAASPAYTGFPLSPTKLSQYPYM

[9] = target: Tyrosine-protein kinase ABL2 (Homo sapiens) (UniProt P42684); assay: Inhibition of ARG (unknown origin) at 1 uM by mobility shift microfluidics platform based assay relative to control
[10] = organism: Homo sapiens; assay: Inhibition of CDK6/Cyclin D (unknown origin) at 1 uM by mobility shift microfluidics platform based assay relative to control
[11] = target: Protein kinase C eta type (Homo sapiens) (UniProt P24723); assay: Inhibition of PKC-eta (unknown origin) at 1 uM by mobility shift microfluidics platform based assay relative to control
Chain of Protein kinase C eta type (Homo sapiens) (P24723 whole entry): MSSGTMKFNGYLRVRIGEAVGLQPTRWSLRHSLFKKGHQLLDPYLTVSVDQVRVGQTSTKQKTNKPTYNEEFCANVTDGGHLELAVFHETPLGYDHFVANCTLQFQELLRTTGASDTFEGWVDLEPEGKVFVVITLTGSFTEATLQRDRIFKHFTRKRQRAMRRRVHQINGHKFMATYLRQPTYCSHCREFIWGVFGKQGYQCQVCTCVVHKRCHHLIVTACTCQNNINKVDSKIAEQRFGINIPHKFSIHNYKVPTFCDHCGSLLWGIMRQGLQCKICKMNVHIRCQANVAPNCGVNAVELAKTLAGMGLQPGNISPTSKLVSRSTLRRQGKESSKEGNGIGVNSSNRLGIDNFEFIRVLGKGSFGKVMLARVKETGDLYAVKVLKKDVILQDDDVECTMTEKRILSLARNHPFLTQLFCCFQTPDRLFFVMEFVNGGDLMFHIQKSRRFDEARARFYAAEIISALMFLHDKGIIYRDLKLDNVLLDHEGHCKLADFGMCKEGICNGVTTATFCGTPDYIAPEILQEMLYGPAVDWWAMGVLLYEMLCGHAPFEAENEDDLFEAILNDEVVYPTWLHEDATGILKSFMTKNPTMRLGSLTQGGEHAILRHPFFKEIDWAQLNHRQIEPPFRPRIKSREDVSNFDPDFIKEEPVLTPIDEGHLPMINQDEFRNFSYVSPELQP

[12] = target: Sphingosine kinase 2 (Homo sapiens) (UniProt Q9NRA0); assay: Inhibition of SPHK2 (unknown origin) at 1 uM by mobility shift microfluidics platform based assay relative to control
Chain of Sphingosine kinase 2 (Homo sapiens) (Q9NRA0 whole entry): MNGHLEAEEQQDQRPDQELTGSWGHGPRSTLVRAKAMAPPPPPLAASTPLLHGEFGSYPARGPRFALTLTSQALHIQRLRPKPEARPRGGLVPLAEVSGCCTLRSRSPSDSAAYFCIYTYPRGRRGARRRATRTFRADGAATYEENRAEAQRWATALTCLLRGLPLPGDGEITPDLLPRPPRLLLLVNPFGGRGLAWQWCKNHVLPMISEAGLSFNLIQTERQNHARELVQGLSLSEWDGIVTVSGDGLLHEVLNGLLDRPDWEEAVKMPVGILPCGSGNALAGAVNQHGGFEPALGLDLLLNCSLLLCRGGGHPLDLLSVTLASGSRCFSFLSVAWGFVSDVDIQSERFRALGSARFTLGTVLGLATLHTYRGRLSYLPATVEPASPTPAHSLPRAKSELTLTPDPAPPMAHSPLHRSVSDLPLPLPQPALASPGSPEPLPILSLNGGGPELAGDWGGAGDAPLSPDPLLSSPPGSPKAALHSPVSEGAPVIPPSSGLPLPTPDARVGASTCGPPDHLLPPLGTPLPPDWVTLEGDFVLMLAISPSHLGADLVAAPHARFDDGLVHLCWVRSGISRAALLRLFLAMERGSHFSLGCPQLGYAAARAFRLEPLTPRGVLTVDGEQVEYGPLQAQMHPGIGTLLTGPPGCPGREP

[13] = target: Mitogen-activated protein kinase kinase kinase kinase 5 (Homo sapiens) (UniProt Q9Y4K4); assay: Inhibition of MAP4K5 (unknown origin) at 1 uM by mobility shift microfluidics platform based assay relative to control
[14] = target: Rho-associated protein kinase 2 (Homo sapiens) (UniProt O75116); assay: Inhibition of ROCK2 (unknown origin) at 1 uM by mobility shift microfluidics platform based assay relative to control
[15] = target: Macrophage-stimulating protein receptor (Homo sapiens) (UniProt Q04912); assay: Inhibition of RON (unknown origin) at 1 uM by mobility shift microfluidics platform based assay relative to control
[16] = target: Ephrin type-B receptor 2 (Homo sapiens) (UniProt P29323); assay: Inhibition of EPH-B2 (unknown origin) at 1 uM by mobility shift microfluidics platform based assay relative to control
[17] = target: SRSF protein kinase 2 (Homo sapiens) (UniProt P78362); assay: Inhibition of SRPK2 (unknown origin) at 1 uM by mobility shift microfluidics platform based assay relative to control
[18] = target: BDNF/NT-3 growth factors receptor (Homo sapiens) (UniProt Q16620); assay: Inhibition of TRKB (unknown origin) at 1 uM by mobility shift microfluidics platform based assay relative to control
[19] = target: Aurora kinase B (Homo sapiens) (UniProt Q96GD4); assay: Inhibition of AURORA-B (unknown origin) at 1 uM by mobility shift microfluidics platform based assay relative to control
[20] = target: Inhibitor of nuclear factor kappa-B kinase subunit beta (Homo sapiens) (UniProt O14920); assay: Inhibition of IKK-beta (unknown origin) at 1 uM by mobility shift microfluidics platform based assay relative to control
[21] = target: RAC-alpha serine/threonine-protein kinase (Homo sapiens) (UniProt P31749); assay: Inhibition of AKT1 (unknown origin) at 1 uM by mobility shift microfluidics platform based assay relative to control
[22] = target: Protein-tyrosine kinase 2-beta (Homo sapiens) (UniProt Q14289); assay: Inhibition of PYK2 (unknown origin) at 1 uM by mobility shift microfluidics platform based assay relative to control
[23] = test system: Caco-2; assay: Efflux ratio in human Caco2 cells in absence of P-gp inhibitor by LC-MS/MS analysis; format: ADME, cell-based
Summary of the method: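 Caco-2 bidirectional transport, with compound concentrations measured by LC-MS/MS. Efflux ratio was calculated as Papp(B−A)/Papp(A−B).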

[24] = target: 3-phosphoinositide-dependent protein kinase 1 (Homo sapiens) (UniProt O15530); assay: Inhibition of PDK1 (unknown origin) at 1 uM by mobility shift microfluidics platform based assay relative to control
Chain of 3-phosphoinositide-dependent protein kinase 1 (Homo sapiens) (O15530 whole entry): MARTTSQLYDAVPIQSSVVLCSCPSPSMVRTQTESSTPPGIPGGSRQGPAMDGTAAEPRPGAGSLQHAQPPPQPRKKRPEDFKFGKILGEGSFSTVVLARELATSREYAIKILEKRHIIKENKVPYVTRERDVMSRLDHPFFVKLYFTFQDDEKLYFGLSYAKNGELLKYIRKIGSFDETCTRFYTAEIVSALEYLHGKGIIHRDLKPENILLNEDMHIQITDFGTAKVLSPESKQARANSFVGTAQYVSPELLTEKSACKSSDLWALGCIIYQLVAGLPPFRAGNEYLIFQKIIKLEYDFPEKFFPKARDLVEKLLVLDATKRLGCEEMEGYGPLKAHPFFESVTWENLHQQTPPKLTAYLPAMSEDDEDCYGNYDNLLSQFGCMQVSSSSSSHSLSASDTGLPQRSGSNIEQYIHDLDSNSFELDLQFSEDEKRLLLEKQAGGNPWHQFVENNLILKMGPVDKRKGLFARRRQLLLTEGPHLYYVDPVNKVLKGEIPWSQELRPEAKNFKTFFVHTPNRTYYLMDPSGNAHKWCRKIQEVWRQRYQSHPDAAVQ

[25] = target: Mitogen-activated protein kinase kinase kinase kinase 2 (Homo sapiens) (UniProt Q12851); assay: Inhibition of MAP4K2 (unknown origin) at 1 uM by mobility shift microfluidics platform based assay relative to control
[26] = target: Tyrosine-protein kinase Lyn (Homo sapiens) (UniProt P07948); assay: Inhibition of LYNB (unknown origin) at 1 uM by mobility shift microfluidics platform based assay relative to control
Chain of Tyrosine-protein kinase Lyn (Homo sapiens) (P07948 2-512 limits assumed): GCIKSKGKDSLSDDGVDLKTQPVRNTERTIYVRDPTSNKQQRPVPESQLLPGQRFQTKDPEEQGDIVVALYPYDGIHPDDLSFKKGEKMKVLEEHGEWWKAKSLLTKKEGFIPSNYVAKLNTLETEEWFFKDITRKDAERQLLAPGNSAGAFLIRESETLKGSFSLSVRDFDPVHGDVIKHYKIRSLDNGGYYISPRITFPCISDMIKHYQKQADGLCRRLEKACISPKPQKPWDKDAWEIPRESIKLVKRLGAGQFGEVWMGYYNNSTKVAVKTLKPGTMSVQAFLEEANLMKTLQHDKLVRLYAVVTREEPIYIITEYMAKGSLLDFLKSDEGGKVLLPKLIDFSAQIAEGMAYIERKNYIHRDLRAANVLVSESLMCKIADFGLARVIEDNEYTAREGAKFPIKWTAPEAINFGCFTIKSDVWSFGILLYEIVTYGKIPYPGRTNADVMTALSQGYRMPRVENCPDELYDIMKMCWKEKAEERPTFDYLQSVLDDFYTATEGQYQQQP

[27] = target: Casein kinase I isoform gamma-1 (Homo sapiens) (UniProt Q9HCP0); assay: Inhibition of CK1-gamma1 (unknown origin) at 1 uM by mobility shift microfluidics platform based assay relative to control
[28] = target: Ephrin type-A receptor 2 (Homo sapiens) (UniProt P29317); assay: Inhibition of EPH-A2 (unknown origin) at 1 uM by mobility shift microfluidics platform based assay relative to control
[29] = target: Dual specificity protein kinase CLK2 (Homo sapiens) (UniProt P49760); assay: Inhibition of CLK2 (unknown origin) at 1 uM by mobility shift microfluidics platform based assay relative to control
[30] = target: Tyrosine-protein kinase JAK1 (Homo sapiens) (UniProt P23458); assay: Inhibition of JAK1 (unknown origin) at 1 uM by mobility shift microfluidics platform based assay relative to control
[31] = target: Serine/threonine-protein kinase 26 (Homo sapiens) (UniProt Q9P289); assay: Inhibition of MST4 (unknown origin) at 1 uM by mobility shift microfluidics platform based assay relative to control
[32] = target: Ephrin type-B receptor 1 (Homo sapiens) (UniProt P54762); assay: Inhibition of EPH-B1 (unknown origin) at 1 uM by mobility shift microfluidics platform based assay relative to control
[33] = target: Serine/threonine-protein kinase LATS2 (Homo sapiens) (UniProt Q9NRM7); assay: Inhibition of LATS2 (unknown origin) at 1 uM by mobility shift microfluidics platform based assay relative to control

Row | inhibition [1] | inhibition [2] | Papp A→B [3] | inhibition [4] | inhibition [5] | inhibition [6] | inhibition [7] | inhibition [8] | inhibition [9] | inhibition [10] | inhibition [11] | inhibition [12] | inhibition [13] | inhibition [14] | inhibition [15] | inhibition [16] | inhibition [17] | inhibition [18] | inhibition [19] | inhibition [20] | also measured | SMILES
1 | 4% | 29% | 0.5 ×10⁻⁶ cm/s | 13% | 1% | 0% | 3% | 0% | 99% | -1% | -5% | 0% | 66% | 18% | 2% | 99% | -1% | 43% | 82% | 22% | inhibition [21]: -1%; inhibition [22]: 74%; Ratio [23]: 1.2; inhibition [24]: 4%; inhibition [25]: 67%; inhibition [26]: 100%; inhibition [27]: 9%; inhibition [28]: 100%; inhibition [29]: 5%; inhibition [30]: 97%; inhibition [31]: 9%; inhibition [32]: 97%; inhibition [33]: 0% | CC(C)n1nc(C#Cc2cccc(NC(=O)c3cccc(C(F)(F)F)c3)c2)c2c(N)ncnc21
2 | 3% | 7% | 0.8 ×10⁻⁶ cm/s | 3% | 2% | -1% | 1% | -1% | 94% | 0% | 2% | 20% | 33% | 4% | 1% | 97% | -1% | 13% | 27% | 2% | inhibition [21]: 0%; inhibition [22]: 1%; Ratio [23]: 3.2; inhibition [24]: 5%; inhibition [25]: 24%; inhibition [26]: 94%; inhibition [27]: -5%; inhibition [28]: 90%; inhibition [29]: -1%; inhibition [30]: -3%; inhibition [31]: -1%; inhibition [32]: 84%; inhibition [33]: -2% | CC(C)n1nc(C#Cc2cccc3cc(-c4cccc(C(F)(F)F)c4)ncc23)c2c(N)ncnc21
